Tests used:
Type in all cases: functional
[1] = tested on: SNB-19; test: Cytotoxicity against human SNB19 cells after 48 hrs by SRB assay; conditions: SNB-19, 48 h
In short: (§1)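 NCI 60-cell screen. Cells grew 24 h (37 °C, 5% CO2) before compound was added. Compounds were in DMSO and diluted in medium with gentamicin, then tested at five levels (100, 10, 1.0, 0.1, 0.01 µM) with 48 h continuous exposure. Adherent cells were fixed with TCA (10% final) and stained with 0.4% SRB, absorbance read at 515 nm. A time-zero plate was included. LC50 is the concentration giving 50% loss of protein relative to time zero.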

[2] = tested on: A498; test: Cytotoxicity against human A498 cells after 48 hrs by SRB assay; conditions: A498, 48 h; for CC50: read-out: LC50 (the source's name)
In short: (§2)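 NCI 60-cell-line screen. Cells preincubated 24 h at 37 °C, 5% CO2; time-zero plates TCA-fixed. Compounds dissolved in DMSO and tested at five concentrations (100, 10, 1.0, 0.1, 0.01 µM) for 48 h continuous exposure. Adherent cells fixed with cold TCA (10% final), then SRB stained; absorbance at 515 nm. GI50, TGI and LC50 calculated from growth relative to time-zero and untreated controls.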

[3] = tested on: HCT-116; test: Cytotoxicity against human HCT116 cells after 48 hrs by SRB assay; conditions: HCT-116, 48 h; in short: as §2
[4] = tested on: SK-MEL-28; test: Cytotoxicity against human SK-MEL-28 cells after 48 hrs by SRB assay; conditions: SK-MEL-28, 48 h; for CC50: read-out: LC50 (the source's name); in short: as §2
[5] = tested on: Hs-578T; test: Cytotoxicity against human Hs578T cells after 48 hrs by SRB assay; in short: as §2
[6] = tested on: M14; test: Cytotoxicity against human M14 cells after 48 hrs by SRB assay; conditions: M14, 48 h; for CC50: read-out: LC50 (the source's name); in short: as §2
[7] = tested on: SF-268; test: Cytotoxicity against human SF268 cells after 48 hrs by SRB assay; conditions: SF-268, 48 h; in short: as §2
[8] = tested on: UO-31; test: Cytotoxicity against human UO31 cells after 48 hrs by SRB assay; conditions: UO-31, 48 h; in short: as §1
[9] = tested on: PC-3; test: Cytotoxicity against human PC3 cells after 48 hrs by SRB assay; conditions: PC-3, 48 h; in short: as §2
[10] = tested on: CAKI-1; test: Cytotoxicity against human Caki1 cells after 48 hrs by SRB assay; conditions: CAKI-1, 48 h; in short: as §2
[11] = tested on: SR; test: Cytotoxicity against human SR cells after 48 hrs by SRB assay; in short: as §1
[12] = tested on: HOP-92; test: Cytotoxicity against human HOP92 cells after 48 hrs by SRB assay; conditions: HOP-92, 48 h; in short: as §2
[13] = tested on: NCI-H226; test: Cytotoxicity against human NCI-H226 cells after 48 hrs by SRB assay; conditions: NCI-H226, 48 h; in short: as §2
[14] = tested on: IGROV-1; test: Cytotoxicity against human IGROV1 cells after 48 hrs by SRB assay; conditions: IGROV-1, 48 h; in short: as §2
[15] = tested on: MCF7; test: Cytotoxicity against human MCF7 cells after 48 hrs by SRB assay; conditions: MCF7, 48 h; for CC50: read-out: LC50 (the source's name); in short: as §2
[16] = tested on: OVCAR-4; test: Cytotoxicity against human OVCAR4 cells after 48 hrs by SRB assay; conditions: OVCAR-4, 48 h; in short: as §2
[17] = tested on: HCT-15; test: Cytotoxicity against human HCT15 cells after 48 hrs by SRB assay; conditions: HCT-15, 48 h; in short: as §2
[18] = tested on: 786-0; test: Cytotoxicity against human 786-0 cells after 48 hrs by SRB assay; conditions: 786-0, 48 h; in short: as §2
[19] = tested on: LOX IMVI; test: Cytotoxicity against human LOXIMVI cells after 48 hrs by SRB assay; in short: as §2
[20] = tested on: U-251; test: Cytotoxicity against human U251 cells after 48 hrs by SRB assay; conditions: U-251, 48 h; for CC50: read-out: LC50 (the source's name); in short: as §1
[21] = tested on: Malme-3M; test: Cytotoxicity against human MALME-3M cells after 48 hrs by SRB assay; in short: as §2
[22] = tested on: HT-29; test: Cytotoxicity against human HT-29 cells after 48 hrs by SRB assay; conditions: HT-29, 48 h; in short: as §2
[23] = tested on: SF-539; test: Cytotoxicity against human SF539 cells after 48 hrs by SRB assay; conditions: SF-539, 48 h; for CC50: read-out: LC50 (the source's name); in short: as §2
[24] = tested on: RXF 393; test: Cytotoxicity against human RXF393 cells after 48 hrs by SRB assay; conditions: RXF 393, 48 h; in short: as §2
[25] = tested on: MDA-MB-231; test: Cytotoxicity against human MDA-MB-231 cells after 48 hrs by SRB assay; conditions: MDA-MB-231, 48 h; in short: as §2
[26] = tested on: SK-OV-3; test: Cytotoxicity against human SKOV3 cells after 48 hrs by SRB assay; conditions: SK-OV-3, 48 h; in short: as §2
[27] = tested on: UACC-62; test: Cytotoxicity against human UACC62 cells after 48 hrs by SRB assay; conditions: UACC-62, 48 h; for CC50: read-out: LC50 (the source's name); in short: as §1
[28] = tested on: DU-145; test: Cytotoxicity against human DU145 cells after 48 hrs by SRB assay; conditions: DU-145, 48 h; in short: as §2
[29] = tested on: HCC 2998; test: Cytotoxicity against human HCC2998 cells after 48 hrs by SRB assay; conditions: HCC 2998, 48 h; in short: as §2
[30] = tested on: OVCAR-8; test: Cytotoxicity against human OVCAR8 cells after 48 hrs by SRB assay; conditions: OVCAR-8, 48 h; in short: as §2
[31] = tested on: MDA-MB-435; test: Cytotoxicity against human MDA-MB-435 cells after 48 hrs by SRB assay; conditions: MDA-MB-435, 48 h; in short: as §2
[32] = tested on: TK-10; test: Cytotoxicity against human TK10 cells after 48 hrs by SRB assay; conditions: TK-10, 48 h; in short: as §1
[33] = tested on: CCRF-CEM; test: Cytotoxicity against human CCRF-CEM cells after 48 hrs by SRB assay; in short: as §2
[34] = tested on: KM12; test: Cytotoxicity against human KM12 cells after 48 hrs by SRB assay; conditions: KM12, 48 h; in short: as §2
[35] = tested on: MDA-MB-468; test: Cytotoxicity against human MDA-MB-468 cells after 48 hrs by SRB assay; conditions: MDA-MB-468, 48 h; in short: as §2
[36] = tested on: A549; test: Cytotoxicity against human A549/ATCC cells after 48 hrs by SRB assay; conditions: A549, 48 h; for CC50: read-out: LC50 (the source's name); in short: as §2

Structure (SMILES): COc1ccc(C2CC(c3ccc(Nc4ccnc5cc(Cl)ccc45)cc3)=NN2C=O)cc1 (centres undefined)
- GI50 [1]: 5.65 µM
- LC50 [1]: > 100 µM
- GI50 [2]: > 100 µM
- CC50 [2]: > 100 µM
- GI50 [3]: 9.97 µM
- LC50 [3]: > 100 µM
- GI50 [4]: 20.9 µM
- CC50 [4]: > 100 µM
- GI50 [5]: > 100 µM
- LC50 (50% net cell kill) [5]: > 100 µM
- GI50 [6]: 7.67 µM
- CC50 [6]: > 100 µM
- GI50 [7]: > 100 µM
- LC50 [7]: > 100 µM
- GI50 [8]: 19.7 µM
- LC50 [8]: > 100 µM
- GI50 [9]: 9.43 µM
- LC50 [9]: > 100 µM
- GI50 [10]: > 100 µM
- LC50 [10]: > 100 µM
- GI50 [11]: 2.83 µM
- LC50 [11]: > 100 µM
- LC50 (concentration killing 50% of cells) [12]: > 100 µM
- GI50 [13]: > 100 µM
- LC50 (50% lethal concentration) [13]: > 100 µM
- GI50 [14]: 43.1 µM
- LC50 (concentration killing 50% of cells relative to time zero) [14]: > 100 µM
- GI50 [15]: 8.78 µM
- CC50 [15]: > 100 µM
- GI50 [16]: 13.4 µM
- LC50 [16]: > 100 µM
- GI50 [17]: 2.97 µM
- LC50 (concentration killing 50% of cells relative to time zero) [17]: > 100 µM
- GI50 [18]: 32 µM
- LC50 [18]: > 100 µM
- GI50 [19]: 2.32 µM
- LC50 [19]: > 100 µM
- GI50 [20]: 1.5 µM
- CC50 [20]: > 100 µM
- LC50 [21]: > 100 µM
- GI50 [22]: 3.81 µM
- LC50 [22]: > 100 µM
- GI50 [23]: > 100 µM
- CC50 [23]: > 100 µM
- GI50 [24]: 11.6 µM
- LC50 (concentration killing 50% of cells) [24]: > 100 µM
- GI50 [25]: 20.1 µM
- LC50 (concentration killing 50% of cells present at time zero) [25]: > 100 µM
- GI50 [26]: > 100 µM
- LC50 (concentration killing 50% of cells) [26]: > 100 µM
- GI50 [27]: 5.99 µM
- CC50 [27]: > 100 µM
- GI50 [28]: 38 µM
- LC50 (concentration killing 50% of cells) [28]: > 100 µM
- GI50 [29]: 18.1 µM
- LC50 [29]: > 100 µM
- GI50 [30]: 69.8 µM
- LC50 (50% net cell kill) [30]: > 100 µM
- GI50 [31]: 1.72 µM
- LC50 [31]: > 100 µM
- GI50 [32]: 20.9 µM
- LC50 (concentration giving 50% cell loss vs time zero) [32]: > 100 µM
- GI50 [33]: 2.71 µM
- LC50 (concentration killing 50% of cells relative to time zero) [33]: > 100 µM
- GI50 [34]: 16.5 µM
- LC50 (concentration killing 50% of cells) [34]: > 100 µM
- GI50 [35]: 1 µM
- LC50 [35]: > 100 µM
- GI50 [36]: 50.3 µM
- CC50 [36]: > 100 µM

Structure (SMILES): COc1cccc2c1C(=O)c1c(O)c3c(c(O)c1C2=O)C[C@@](O)(C(=O)CO)C[C@@H]3O[C@H]1C[C@H](N)[C@H](O)[C@H](C)O1 [DOXORUBICIN]
- GI50 [1]: 0.04 µM
- GI50 [2]: 0.1 µM
- CC50 [2]: 1.9 µM
- GI50 [3]: 0.08 µM
- GI50 [4]: 0.21 µM
- CC50 [4]: 15.9 µM
- GI50 [5]: 0.33 µM
- GI50 [6]: 0.18 µM
- CC50 [6]: 4.05 µM
- GI50 [7]: 0.1 µM
- GI50 [8]: 0.49 µM
- GI50 [9]: 0.32 µM
- GI50 [10]: 0.95 µM
- GI50 [11]: 0.03 µM
- GI50 [12]: 0.1 µM
- GI50 [13]: 0.05 µM
- GI50 [14]: 0.17 µM
- GI50 [15]: 0.03 µM
- CC50 [15]: 51.3 µM
- GI50 [16]: 0.37 µM
- GI50 [17]: 6.46 µM
- GI50 [18]: 0.13 µM
- GI50 [19]: 0.07 µM
- GI50 [20]: 0.04 µM
- CC50 [20]: 30.6 µM
- GI50 [21]: 0.12 µM
- GI50 [22]: 0.12 µM
- GI50 [23]: 0.12 µM
- CC50 [23]: 27.2 µM
- GI50 [24]: 0.1 µM
- GI50 [25]: 0.51 µM
- GI50 [26]: 0.22 µM
- GI50 [27]: 0.12 µM
- CC50 [27]: 0.74 µM
- GI50 [28]: 0.11 µM
- GI50 [29]: 0.26 µM
- GI50 [30]: 0.1 µM
- GI50 [31]: 0.25 µM
- GI50 [32]: 0.18 µM
- GI50 [33]: 0.08 µM
- GI50 [34]: 0.27 µM
- GI50 [35]: 0.05 µM
- GI50 [36]: 0.06 µM
- CC50 [36]: 100 µM

Source: ChEMBL document CHEMBL2417469, “Synthesis of novel analogs of 2-pyrazoline obtained from [(7-chloroquinolin-4-yl)amino]chalcones and hydrazine as potential antitumor and antimalarial agents” (Eur J Med Chem, 2013)
